{"source": "ChEMBL document CHEMBL4145462", "about": "“Nitrogen-containing ecdysteroid derivatives vs. multi-drug resistance in cancer: Preparation and antitumor activity of oximes, oxime ethers and a lactam” (Eur J Med Chem, 2018)", "key": {"[1]": {"tested_on": "HeLa", "assay": "Antiproliferative activity against human HeLa cells after 72 hrs by MTT assay", "assay_type": "functional, cell-based", "procedure,_shortened": "(§1)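 Cells grown in MEM with 10% FCS, 1% non-essential amino acids and 1% penicillin-streptomycin. Seeded at 5000 cells/well, exposed to 0.1–30.0 µM compound for 72 h. MTT (5 mg/ml solution) was then added for 4 h, formazan dissolved in DMSO, and absorbance read at 545 nm. Cisplatin served as positive control. IC50 came from sigmoidal dose–response fits (log inhibitor vs normalized response, variable slope).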"}, "[2]": {"tested_on": "SiHa", "assay": "Antiproliferative activity against human SiHa cells after 72 hrs by MTT assay", "assay_type": "functional, cell-based", "procedure,_shortened": "as §1"}, "[3]": {"tested_on": "MDA-MB-231", "assay": "Antiproliferative activity against human MDA-MB-231 cells after 72 hrs by MTT assay", "assay_type": "functional, cell-based", "details": "MDA-MB-231, 72 h", "procedure,_shortened": "as §1"}, "[4]": {"tested_on": "MCF7", "assay": "Antiproliferative activity against human MCF7 cells after 72 hrs by MTT assay", "assay_type": "functional, cell-based", "details": "MCF7, 72 h", "procedure,_shortened": "as §1"}, "[5]": {"molecular_target": "T1, ABCB1 (P-glycoprotein) (Homo sapiens, UniProt P08183)", "T1 sequence (P08183 whole entry)": "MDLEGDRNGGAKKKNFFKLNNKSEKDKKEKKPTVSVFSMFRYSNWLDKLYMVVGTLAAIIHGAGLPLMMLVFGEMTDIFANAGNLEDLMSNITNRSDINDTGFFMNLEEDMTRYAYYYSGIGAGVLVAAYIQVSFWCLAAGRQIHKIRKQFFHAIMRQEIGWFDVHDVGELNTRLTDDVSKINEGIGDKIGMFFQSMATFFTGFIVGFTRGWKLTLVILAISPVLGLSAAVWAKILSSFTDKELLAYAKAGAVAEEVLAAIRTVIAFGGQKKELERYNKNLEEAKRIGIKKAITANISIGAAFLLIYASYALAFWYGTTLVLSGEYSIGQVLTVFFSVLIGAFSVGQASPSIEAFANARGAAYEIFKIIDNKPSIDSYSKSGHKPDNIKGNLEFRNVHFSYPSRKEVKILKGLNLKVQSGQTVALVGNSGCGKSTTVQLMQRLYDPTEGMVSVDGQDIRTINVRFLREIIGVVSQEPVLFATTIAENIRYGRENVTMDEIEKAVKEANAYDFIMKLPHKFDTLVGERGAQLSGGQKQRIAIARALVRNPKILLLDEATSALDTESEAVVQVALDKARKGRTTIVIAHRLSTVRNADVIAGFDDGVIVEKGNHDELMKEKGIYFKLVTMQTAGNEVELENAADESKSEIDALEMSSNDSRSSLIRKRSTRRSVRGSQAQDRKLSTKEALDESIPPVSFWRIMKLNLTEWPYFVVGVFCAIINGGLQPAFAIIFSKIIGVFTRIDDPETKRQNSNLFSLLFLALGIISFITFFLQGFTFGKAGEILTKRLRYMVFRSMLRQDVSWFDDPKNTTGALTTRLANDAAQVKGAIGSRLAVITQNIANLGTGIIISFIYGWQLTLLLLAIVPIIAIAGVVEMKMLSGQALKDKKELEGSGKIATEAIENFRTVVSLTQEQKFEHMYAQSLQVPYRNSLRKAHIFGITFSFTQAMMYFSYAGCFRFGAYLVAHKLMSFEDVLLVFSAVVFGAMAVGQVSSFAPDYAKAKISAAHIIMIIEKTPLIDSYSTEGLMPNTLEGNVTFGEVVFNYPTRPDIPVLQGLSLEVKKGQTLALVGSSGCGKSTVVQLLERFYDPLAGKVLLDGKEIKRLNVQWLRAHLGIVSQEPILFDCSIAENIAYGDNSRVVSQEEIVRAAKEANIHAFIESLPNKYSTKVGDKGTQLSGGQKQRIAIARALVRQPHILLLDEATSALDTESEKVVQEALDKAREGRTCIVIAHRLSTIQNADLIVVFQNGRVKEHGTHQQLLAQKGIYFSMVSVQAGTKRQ", "assay": "Inhibition of human ABCB1 expressed in mouse L5178 cells assessed as increase in rhodamine-123 accumulation at 2 uM after 10 mins by flow cytometric analysis relative to control", "assay_type": "cell-based", "details": "mouse L5178 cells expressing human ABCB1, probe rhodamine-123", "procedure,_shortened": "(§2)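 Cells at 2 × 10^6/mL were preincubated 10 min with compound. Rhodamine 123 then added to 5.2 µM final, 20 min at 37 °C. Cells washed twice in PBS, resuspended and read by flow cytometry. Percent inhibition was scaled between MDR-cell accumulation (0%) and parental L5178 accumulation (100%). Controls: 100 nM tariquidar (positive) and 2% DMSO (negative).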"}, "[6]": {"molecular_target": "T1, ABCB1 (P-glycoprotein)", "assay": "Inhibition of human ABCB1 expressed in mouse L5178 cells assessed as increase in rhodamine-123 accumulation at 20 uM after 10 mins by flow cytometric analysis relative to control", "assay_type": "cell-based", "details": "mouse L5178 cells expressing human ABCB1, probe rhodamine-123", "procedure,_shortened": "as §2"}, "[7]": {"assay": "Synergistic cytotoxicity against mouse L5178 cells assessed as combination index at ED50 using 150:1 test compound to doxorubicin ratio after 48 hrs by MTT-based checkerboard microplate method", "assay_type": "functional", "procedure,_shortened": "(§3)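 Checkerboard microplate combinations of compound with doxorubicin at constant molar ratios. 5 × 10^4 cells/well in McCoy's 5A, 48 h at 37°C, 5% CO2. MTT added to 0.5 mg/mL final for 4 h, SDS/HCl overnight, OD read at 540 and 630 nm. Combination indices derived per ratio for 50%, 75% and 90% growth inhibition by median-effect analysis.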"}, "[8]": {"assay": "Synergistic cytotoxicity against mouse L5178 cells expressing human ABCB1 assessed as combination index at ED50 using 15:1 test compound to doxorubicin ratio after 48 hrs by MTT-based checkerboard microplate method", "assay_type": "functional", "procedure,_shortened": "as §3"}, "[9]": {"assay": "Synergistic cytotoxicity against mouse L5178 cells assessed as combination index at ED90 using 150:1 test compound to doxorubicin ratio after 48 hrs by MTT-based checkerboard microplate method", "assay_type": "functional", "procedure,_shortened": "as §3"}, "[10]": {"assay": "Synergistic cytotoxicity against mouse L5178 cells expressing human ABCB1 assessed as combination index at ED75 using 15:1 test compound to doxorubicin ratio after 48 hrs by MTT-based checkerboard microplate method", "assay_type": "functional", "procedure,_shortened": "as §3"}, "[11]": {"assay": "Synergistic cytotoxicity against mouse L5178 cells expressing human ABCB1 assessed as combination index at ED90 using 15:1 test compound to doxorubicin ratio after 48 hrs by MTT-based checkerboard microplate method", "assay_type": "functional", "procedure,_shortened": "as §3"}, "[12]": {"assay": "Synergistic cytotoxicity against mouse L5178 cells expressing human ABCB1 assessed as combination index at ED75 using 30:1 test compound to doxorubicin ratio after 48 hrs by MTT-based checkerboard microplate method", "assay_type": "functional", "procedure,_shortened": "as §3"}, "[13]": {"assay": "Synergistic cytotoxicity against mouse L5178 cells expressing human ABCB1 assessed as combination index at ED90 using 30:1 test compound to doxorubicin ratio after 48 hrs by MTT-based checkerboard microplate method", "assay_type": "functional", "procedure,_shortened": "as §3"}, "[14]": {"assay": "Synergistic cytotoxicity against mouse L5178 cells expressing human ABCB1 assessed as combination index at ED50 using 7.5:1 test compound to doxorubicin ratio after 48 hrs by MTT-based checkerboard microplate method", "assay_type": "functional", "procedure,_shortened": "as §3"}, "[15]": {"assay": "Synergistic cytotoxicity against mouse L5178 cells expressing human ABCB1 assessed as combination index at ED75 using 7.5:1 test compound to doxorubicin ratio after 48 hrs by MTT-based checkerboard microplate method", "assay_type": "functional", "procedure,_shortened": "as §3"}, "[16]": {"assay": "Synergistic cytotoxicity against mouse L5178 cells expressing human ABCB1 assessed as combination index at ED90 using 7.5:1 test compound to doxorubicin ratio after 48 hrs by MTT-based checkerboard microplate method", "assay_type": "functional", "procedure,_shortened": "as §3"}, "[17]": {"assay": "Synergistic cytotoxicity against mouse L5178 cells assessed as combination index at ED50 using 37.5:1 test compound to doxorubicin ratio after 48 hrs by MTT-based checkerboard microplate method", "assay_type": "functional", "procedure,_shortened": "as §3"}, "[18]": {"assay": "Synergistic cytotoxicity against mouse L5178 cells assessed as combination index at ED75 using 37.5:1 test compound to doxorubicin ratio after 48 hrs by MTT-based checkerboard microplate method", "assay_type": "functional", "procedure,_shortened": "as §3"}, "[19]": {"assay": "Synergistic cytotoxicity against mouse L5178 cells expressing human ABCB1 assessed as combination index at ED50 using 3.75:1 test compound to doxorubicin ratio after 48 hrs by MTT-based checkerboard microplate method", "assay_type": "functional", "procedure,_shortened": "as §3"}, "[20]": {"assay": "Synergistic cytotoxicity against mouse L5178 cells expressing human ABCB1 assessed as combination index at ED75 using 3.75:1 test compound to doxorubicin ratio after 48 hrs by MTT-based checkerboard microplate method", "assay_type": "functional", "procedure,_shortened": "as §3"}, "[21]": {"assay": "Synergistic cytotoxicity against mouse L5178 cells assessed as combination index at ED50 using 75:1 test compound to doxorubicin ratio after 48 hrs by MTT-based checkerboard microplate method", "assay_type": "functional", "procedure,_shortened": "as §3"}, "[22]": {"assay": "Synergistic cytotoxicity against mouse L5178 cells assessed as combination index at ED75 using 75:1 test compound to doxorubicin ratio after 48 hrs by MTT-based checkerboard microplate method", "assay_type": "functional", "procedure,_shortened": "as §3"}, "[23]": {"assay": "Synergistic cytotoxicity against mouse L5178 cells expressing human ABCB1 assessed as combination index at ED50 using 60:1 test compound to doxorubicin ratio after 48 hrs by MTT-based checkerboard microplate method", "assay_type": "functional", "procedure,_shortened": "as §3"}, "[24]": {"assay": "Synergistic cytotoxicity against mouse L5178 cells expressing human ABCB1 assessed as combination index at ED75 using 60:1 test compound to doxorubicin ratio after 48 hrs by MTT-based checkerboard microplate method", "assay_type": "functional", "procedure,_shortened": "as §3"}, "[25]": {"assay": "Synergistic cytotoxicity against mouse L5178 cells expressing human ABCB1 assessed as combination index at ED90 using 60:1 test compound to doxorubicin ratio after 48 hrs by MTT-based checkerboard microplate method", "assay_type": "functional", "procedure,_shortened": "as §3"}, "[26]": {"assay": "Synergistic cytotoxicity against mouse L5178 cells assessed as combination index at ED75 using 300:1 test compound to doxorubicin ratio after 48 hrs by MTT-based checkerboard microplate method", "assay_type": "functional", "procedure,_shortened": "as §3"}, "[27]": {"assay": "Synergistic cytotoxicity against mouse L5178 cells assessed as combination index at ED50 using 600:1 test compound to doxorubicin ratio after 48 hrs by MTT-based checkerboard microplate method", "assay_type": "functional", "procedure,_shortened": "as §3"}, "[28]": {"assay": "Synergistic cytotoxicity against mouse L5178 cells assessed as combination index at ED75 using 600:1 test compound to doxorubicin ratio after 48 hrs by MTT-based checkerboard microplate method", "assay_type": "functional", "procedure,_shortened": "as §3"}, "[29]": {"assay": "Synergistic cytotoxicity against mouse L5178 cells assessed as combination index at ED90 using 600:1 test compound to doxorubicin ratio after 48 hrs by MTT-based checkerboard microplate method", "assay_type": "functional", "procedure,_shortened": "as §3"}}, "data": [{"smiles": "CC(C)(O)CC[C@H]1OC(C)(C)O[C@]1(C)[C@H]1CC=C2C3=C/C(=N\\OC(C)(C)C)[C@@H]4C[C@H]5OC(C)(C)O[C@H]5C[C@]4(C)[C@H]3CC[C@@]21C", "values": [{"measurement": "IC50", "setting": "[1]", "value": 26.1, "unit": "µM"}, {"measurement": "IC50", "setting": "[2]", "value": 14.2, "unit": "µM"}, {"measurement": "IC50", "setting": "[3]", "value": 16.9, "unit": "µM"}, {"measurement": "IC50", "setting": "[4]", "value": 19.3, "unit": "µM"}, {"measurement": "inhibition at 10 min, 2 µM", "setting": "[5]", "value": 67.5, "unit": "%"}, {"measurement": "inhibition at 10 min, 20 µM", "setting": "[6]", "value": 94, "unit": "%"}, {"measurement": "CI", "setting": "[7]", "value": 0.28}, {"measurement": "CI", "setting": "[8]", "value": 0.89}, {"measurement": "CI", "setting": "[9]", "value": 0.84}, {"measurement": "CI", "setting": "[10]", "value": 0.27}, {"measurement": "CI", "setting": "[11]", "value": 0.28}, {"measurement": "CI", "setting": "[12]", "value": 0.38}, {"measurement": "CI", "setting": "[13]", "value": 0.41}, {"measurement": "CI", "setting": "[14]", "value": 0.27}, {"measurement": "CI", "setting": "[15]", "value": 0.24}, {"measurement": "CI", "setting": "[16]", "value": 0.23}, {"measurement": "CI", "setting": "[17]", "value": 1.16}, {"measurement": "CI", "setting": "[18]", "value": 0.85}, {"measurement": "CI", "setting": "[19]", "value": 0.31}, {"measurement": "CI", "setting": "[20]", "value": 0.26}, {"measurement": "CI", "setting": "[21]", "value": 1.31}, {"measurement": "CI", "setting": "[22]", "value": 1.03}, {"measurement": "CI", "setting": "[23]", "value": 0.51}, {"measurement": "CI", "setting": "[24]", "value": 0.57}, {"measurement": "CI", "setting": "[25]", "value": 0.64}, {"measurement": "CI", "setting": "[26]", "value": 0.87}, {"measurement": "CI", "setting": "[27]", "value": 0.83}, {"measurement": "CI", "setting": "[28]", "value": 0.89}, {"measurement": "CI", "setting": "[29]", "value": 0.98}]}]}
